Measured values published in ChEMBL document CHEMBL1148348, “New manzamine alkaloids from an Indo-Pacific sponge. Pharmacokinetics, oral availability, and the significant activity of several manzamines against HIV-I, AIDS opportunistic infections, and inflammatory diseases” (J Med Chem, 2004).
In brackets after ≈: the same amount, converted by molar mass.

Experiments:
Staphylococcus aureus [1] = test: Inhibitory concentration against Staphylococcus aureus; Not active; type: functional, organism-based
Cryptococcus neoformans [2] = test: Inhibitory concentration against Cryptococcus neoformans; Not active; type: functional, organism-based
[3] = tested on: Mycobacterium intracellulare; test: Inhibitory concentration against Mycobacterium intracellular; Not active; type: functional, organism-based
Staphylococcus aureus [4] = test: Inhibitory concentration against methicillin-resistant Staphylococcus aureus; Not active; type: functional, organism-based
[5] = tested on: Human immunodeficiency virus 1; test: Effective concentration against HIV-1; type: functional, organism-based
Rattus norvegicus [6] = species on record: Rattus norvegicus; test: Inhibitory activity against superoxide anion generation in rat neonatal brain microglia cells; type: functional, cell-based
Method in brief: (§1)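 Rat neonatal brain microglia stimulated with phorbol ester. Release of superoxide anion or thromboxane B2 is measured, and inhibition is expressed as IC50.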

[7] = Inhibitory activity against thromboxane B2; set-up: species or system Rattus norvegicus; method in brief: as §1
Rattus norvegicus [8] = species on record: Rattus norvegicus; test: Concentration for 50% increase in lactate dehydrogenase release in rat neonatal brain microglia cells; type: functional
Method in brief: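 Lactate dehydrogenase released from rat neonatal brain microglia serves as the marker of cell toxicity. The value is expressed as LDH50.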

Staphylococcus aureus [9] = test: Minimal inhibitory concentration against Staphylococcus aureus; Range is 0.5-6.25 ug/mL; type: functional
[10] = tested on: Mycobacterium intracellulare; test: Minimal inhibitory concentration against Mycobacterium intracellular; Range is 0.5-6.25 ug/mL; type: functional
[11] = Oral bioavailability in rat; type: ADME, organism-based; details: in vivo
Staphylococcus aureus [12] = test: Inhibitory concentration against Staphylococcus aureus; type: functional, organism-based
Cryptococcus neoformans [13] = test: Inhibitory concentration against Cryptococcus neoformans; type: functional, organism-based
[14] = Plasma clearance at 10 mg/kg in rat upon intravenous administration; type: ADME, organism-based; set-up: dose 10 mg/kg, route intravenous
Method in brief: (§2)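 Male Sprague-Dawley rats (280-320 g), jugular/carotid cannulated the day before, fasted until 12 h post-dose. Given 10 mg/kg iv as a 5 min jugular infusion, approx. 3 mg/mL in 10% v/v ethanol/50 mM tartrate buffer pH 3.0. Carotid blood sampled over 96 h; plasma by validated HPLC/MS (LOQ 10 ng/mL). Parameters estimated from mean plasma concentrations, n = 3.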

[15] = Apparent volume of distribution at 10 mg/kg in rat upon intravenous administration; type: ADME, organism-based; set-up: dose 10 mg/kg, route intravenous; details: in vivo; method in brief: as §2
[16] = tested on: Mycobacterium intracellulare; test: Inhibitory concentration against Mycobacterium intracellular; type: functional, organism-based
Staphylococcus aureus [17] = test: Minimal inhibitory concentration against methicillin-resistant Staphylococcus aureus; Range is 0.5-6.25 ug/mL; type: functional
[18] = Cmax in rats; type: ADME, organism-based; details: rat, in vivo
[19] = Tmax in rats; type: ADME, organism-based; details: rat, in vivo
[20] = Half-life at 10 mg/kg in rat upon intravenous administration; type: ADME, organism-based; set-up: dose 10 mg/kg, route intravenous; details: in vivo; method in brief: as §2
[21] = Partition coefficient (logP); type: physicochemical; details: octanol/water
Staphylococcus aureus [22] = test: Inhibitory concentration against methicillin-resistant Staphylococcus aureus; type: functional, organism-based

Compound | IC50 (Staphylococcus aureus [1]) | IC50 (Cryptococcus neoformans [2]) | IC50 [3] | IC50 (Staphylococcus aureus [4]) | EC50 [5] [µM] | also measured
Oc1cccc2c3cc[nH]c(C4=C[C@]56CC/C=C\CCCCN7CC[C@@H]4[C@]4(C[C@@H]8/C=C\CCC[C@@H](O5)N8[C@H]46)C7)c-3nc12 [12,28-OXA-8-HYDROXY-MANZAMINE A] | Not Active | Not Active | Not Active | Not Active |  | 
Cc1cn([C@H]2C[C@H](N=[N+]=[N-])[C@@H](CO)O2)c(=O)[nH]c1=O [ZIDOVUDINE] |  |  |  |  | 0.004 | 
Oc1cccc2c1[nH]c1c(C3=C[C@@]4(O)CC/C=C\CCCCN5CC[C@@H]3[C@]3(CC6/C=C\CCCCN6[C@H]34)C5)nccc12 (stereo partly specified) |  |  |  |  |  | IC50 (Rattus norvegicus [6]): > 30 µM; IC50 [7]: > 30 µM; LDH50 (Rattus norvegicus [8]): >30 µM; MIC (Staphylococcus aureus [9]): < 6.25 µg/mL; MIC [10]: < 6.25 µg/mL
OC1=C[C@@]2(O)CC/C=C\CCCCN3CC[C@@H]1[C@]1(C[C@@H]4/C=C\CCCCN4[C@H]12)C3 [IRCINOL A] | Not Active | Not Active |  |  |  | 
O=C1CCCN2[C@@H](CC1)C[C@]13CN4CCCC/C=C\CC[C@](O)(C=C(c5nccc6c5[nH]c5ccccc56)C1CC4)[C@H]23 (stereo partly specified) [MANZAMINE E] | Not Active | Not Active |  | Not Active |  | 
O[C@]12C=C(c3[nH]ccc4c5ccccc5nc3-4)[C@@H]3CCN(CCCC/C=C\CC1)C[C@@]31C[C@@H]3/C=C\CCCCN3[C@H]12 [MANZAMINE] |  |  |  |  | 4.2 | bioavailability [11]: 20.6%; IC50 (Staphylococcus aureus [12]): 0.5 µg/mL (≈ 0.911 µM); IC50 (Cryptococcus neoformans [13]): 3 µg/mL (≈ 5.47 µM); clearance [14]: 5.1 mL/min/kg; Vd [15]: 23.7 L/kg; IC50 [16]: 0.35 µg/mL (≈ 0.638 µM); MIC (Staphylococcus aureus [17]): < 6.25 µg/mL; MIC (Staphylococcus aureus [9]): < 6.25 µg/mL; Cmax [18]: 1070 ng/mL; Tmax [19]: 10 h; half-life [20]: 53.7 h; logP [21]: 8.34; IC50 (Staphylococcus aureus [22]): 0.7 µg/mL (≈ 1.28 µM); MIC [10]: < 6.25 µg/mL
O=CC1=C[C@@]2(O)CC/C=C\CCCCN3CC[C@@H]1[C@]1(C[C@@H]4/C=C\CCCCN4[C@H]12)C3 [IRCINAL] | Not Active | Not Active | Not Active | Not Active |  | 
C1=C(c2[nH]ccc3c4ccccc4nc2-3)[C@@H]2CCN3CCCC/C=C\CC[C@]14O[C@@H]1CCC/C=C\[C@H]5C[C@@]2(C3)[C@H]4N51 [12,28-OXAMANZAMINE A] | Not Active | Not Active | Not Active | Not Active | 22.2 | 
O=C1CCCN2[C@@H](CC1)C[C@]13CN4CCCC/C=C\CC[C@](O)(C=C(c5nccc6c5[nH]c5c(O)cccc56)C1CC4)[C@H]23 (stereo partly specified) [MANZAMINE F] | Not Active |  |  | Not Active |  | 
